Test results reported in ChEMBL document CHEMBL5036324 (J Med Chem, 2021).
The source made the active and inactive calls. No cut-off for these calls is given here.

Tests used:
[1] = target: T1, TLR7 and TLR8 (Homo sapiens) (UniProt Q9NYK1+Q9NR97); assay: Agonist activity at human TLR7/8 expressed in human PBMC cells assessed as induction of INFgamma production at 0.1 to 32 ug/ml incubated for 12 hrs by multiplexed immunoassay; assay type: cell-based; conditions: filed as agonist, dose 0.1-32 µg/ml
Method in brief: (§1)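 Healthy-volunteer PBMCs from a single donor were isolated by Ficoll−Hypaque gradient and plated at 2.0 × 10⁶ cells/mL. They were stimulated for 12 h with escalating compound concentrations. Supernatants were assayed in duplicate on a 41-analyte magnetic bead cytokine/chemokine panel read by Luminex. EC_max is the concentration giving maximal cytokine induction.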

[2] = target: T1, TLR7 and TLR8 (Homo sapiens); assay: Agonist activity at human TLR7/8 expressed in human PBMC cells assessed as induction of IL-6 production at 0.1 to 32 ug/ml incubated for 12 hrs by multiplexed immunoassay; assay type: cell-based; conditions: filed as agonist, dose 0.1-32 µg/ml; method in brief: as §1
[3] = target: T1, TLR7 and TLR8 (Homo sapiens); assay: Agonist activity at human TLR7/8 expressed in human PBMC cells assessed as induction of INF-alpha regulated IP-10 production at 0.1 to 32 ug/ml incubated for 12 hrs by multiplexed immunoassay; assay type: cell-based; conditions: filed as agonist, dose 0.1-32 µg/ml; method in brief: as §1
CT26 [4] = assay: Antitumor activity against mouse CT26 cells implanted in BALB/c mouse assessed as tumor growth delay at 25 ug, ip administered once per week and measured every 3 days for 23 days; assay type: functional, organism-based; conditions: dose 25.0 µg, time 23.0 day
Method in brief: (§2)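 Subcutaneous CT26 tumours were grown in BALB/c mice, with cells cultured in DMEM/10% FBS. At a mean tumour size of 100 mm³, mice were randomised (n = 5/group). Agonist was given ip once weekly; anti-PD-1 or IgG isotype was given ip at 200 μg twice weekly. Tumour volume (V = 1/2ab²) was measured every 3 days. Mice were euthanised at 2000 mm³.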

CT26 [5] = assay: Antitumor activity against mouse CT26 cells implanted in BALB/c mouse assessed as tumor growth inhibition at 50 ug, ip administered once a week and measured every 3 days for 23 days relative to control; assay type: functional; conditions: dose 50 µg; time 23 day; method in brief: as §2
[6] = Acute toxicity in BALB/c mouse assessed as mortality at 120 mg/kg, ip administered as single dose; assay type: organism-based; conditions: in vivo
[7] = target: T1, TLR7 and TLR8 (Homo sapiens); assay: Agonist activity at human TLR7/8 expressed in human PBMC cells assessed as induction of TNF-alpha production at 0.1 to 32 ug/ml incubated for 12 hrs by multiplexed immunoassay; assay type: cell-based; conditions: filed as agonist, dose 0.1-32 µg/ml; method in brief: as §1
[8] = target: T1, TLR7 and TLR8 (Homo sapiens); assay: Agonist activity at human TLR7/8 expressed in human PBMC cells assessed as induction of IFN-alpha2 production at 0.1 to 32 ug/ml incubated for 12 hrs by multiplexed immunoassay; assay type: cell-based; conditions: filed as agonist, dose 0.1-32 µg/ml; method in brief: as §1
CT26 [9] = assay: Antitumor activity against mouse CT26 cells implanted in BALB/c mouse assessed as tumor growth inhibition at 50 ug, ip administered once a week in presence of anti-PD-1 antibodies and measured every 3 days for 23 days relative to control; assay type: functional; conditions: dose 50 µg; time 23 day; method in brief: as §2
[10] = Toxicity in BALB/c mouse implanted with mouse CT26 cells assessed as decrease in body weight at 25 ug, ip administered once a week for 23 days; assay type: organism-based; conditions: in vivo, 552 h, dose 25 µg, time 23 day
Method in brief: (§3)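 CT26 subcutaneous tumor-bearing BALB/c mice (n = 5) were treated from 100 mm³ tumor volume. TLR7/8 agonist was given ip once weekly, alone or with anti-PD-1 antibody (200 μg ip, twice weekly). Body weight was tracked over the treatment period and reported as mean ± SEM.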

[11] = Toxicity in BALB/c mouse implanted with mouse CT26 cells assessed as reduction in survival at 25 ug, ip administered once a week in presence of anti-PD-1 antibodies and measured 60 days post tumor implantation; assay type: organism-based; conditions: in vivo, 1440 h, dose 25 µg, time 60 day
Method in brief: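 Survival study in CT26-bearing BALB/c mice (n = 10 per group), treated from a tumor volume of 100 mm³. Dosing was 25 μg agonist ip once weekly plus anti-PD-1 antibody at 200 μg ip twice weekly; IgG isotype was the control. Mice were euthanized on signs of distress or at a total tumor size of 2000 mm³.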

[12] = Acute toxicity in BALB/c mouse assessed as mortality at 100 mg/kg, ip administered as single dose; assay type: organism-based; conditions: in vivo
[13] = target: T1, TLR7 and TLR8 (Homo sapiens); assay: Agonist activity at human TLR7/8 expressed in human PBMC cells assessed as induction of IL-6 production by measuring concentration required to induce maximal response incubated for 12 hrs by multiplexed immunoassay; assay type: cell-based; conditions: filed as agonist; method in brief: as §1
[14] = Toxicity in BALB/c mouse implanted with mouse CT26 cells assessed as decrease in body weight at 1.2 g, ip administered on day 4 in combination with anti-PD-1 antibodies measured after 4 days; assay type: organism-based; conditions: in vivo, 96 h, time 4 day; method in brief: as §3
CT26 [15] = assay: Antitumor activity against mouse CT26 cells implanted in BALB/c mouse assessed as tumor growth inhibition at 25 ug, ip administered once a week and measured every 3 days for 23 days relative to control; assay type: functional; conditions: dose 25 µg; time 23 day; method in brief: as §2
CT26 [16] = assay: Antitumor immunity against mouse CT26 cells implanted in BALB/c mouse assessed as increase in infiltration of CD8+ T cytotoxic lymphocytes at 25 ug, ip administered once a week with anti-PD-1 antibody for 23 days by flow cytometry analysis; assay type: functional, organism-based; conditions: dose 25.0 µg, time 23.0 day
Method in brief: (§4)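 CT26-bearing BALB/c mice (n = 5) were treated ip once weekly with agonist, alone or with anti-PD-1 (200 μg, twice weekly). Tumours were harvested 23 days after implantation, enzymatically and mechanically dissociated into single cells, and stained for surface markers plus intracellular FoxP3 after fixation/permeabilisation. Cells were gated within CD45⁺ for CD11c⁺ DCs, CD11b⁺F4/80⁺MHCII⁺ (M1), CD206⁺ (M2), CD3/CD4/CD8, and CD4⁺CD25⁺FoxP3⁺ Treg, then analysed by flow cytometry.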

[17] = Subacute toxicity in BALB/c mouse assessed as body weight loss at 2.19 g, ip administered as single dose; assay type: organism-based; conditions: in vivo
Method in brief: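 Subacute study in BALB/c mice, with treated and control groups. Body weight was recorded every day. Spleens were weighed and photographed, and tissues were examined by H&E staining.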

CT26 [18] = assay: Antitumor immunity against mouse CT26 cells implanted in BALB/c mouse assessed as increase in infiltration of CD4+ TH1 cells at 25 ug, ip administered once a week with anti-PD-1 antibody for 23 days by flow cytometry analysis; assay type: functional, organism-based; conditions: dose 25.0 µg, time 23.0 day; method in brief: as §4
CT26 [19] = assay: Antitumor immunity against mouse CT26 cells implanted in BALB/c mouse assessed as increase in Teff/Treg ratio at 25 ug, ip administered once a week with anti-PD-1 antibody for 23 days by flow cytometry analysis; assay type: functional, organism-based; conditions: dose 25.0 µg, time 23.0 day; method in brief: as §4
[20] = target: T1, TLR7 and TLR8 (Homo sapiens); assay: Agonist activity at human TLR7/8 expressed in human PBMC cells assessed as induction of IP-10 production by measuring concentration required to induce maximal response incubated for 12 hrs by multiplexed immunoassay; assay type: cell-based; conditions: filed as agonist; method in brief: as §1
[21] = target: T1, TLR7 and TLR8 (Homo sapiens); assay: Agonist activity at human TLR7/8 expressed in human PBMC cells assessed as induction of TNFalpha production by measuring concentration required to induce maximal response incubated for 12 hrs by multiplexed immunoassay; assay type: cell-based; conditions: filed as agonist; method in brief: as §1
[22] = target: T1, TLR7 and TLR8 (Homo sapiens); assay: Agonist activity at human TLR7/8 expressed in human PBMC cells assessed as induction of MIP-1alpha production by measuring concentration required to induce maximal response incubated for 12 hrs by multiplexed immunoassay; assay type: cell-based; conditions: filed as agonist; method in brief: as §1
CT26 [23] = assay: Antitumor immunity against mouse CT26 cells implanted in BALB/c mouse assessed as increase in infiltration of CD4+ TH1 cells at 25 ug, ip administered once a week for 23 days by flow cytometry analysis; assay type: functional, organism-based; conditions: dose 25.0 µg, time 23.0 day; method in brief: as §4

Structure (SMILES): COCCNc1nc(N)nc2ccc(Cc3ccc(CN(C)C)cc3)nc12
- Activity [1]: Active
- Activity [2]: Active
- Activity [3]: Active
- Activity (CT26 [4]): Active
- TGI (CT26 [5]): 82.8%
- Activity [6]: Toxic
- Activity [7]: Active
- Activity [8]: Active
- TGI (CT26 [9]): 88.9%
- Activity [10]: Non-Toxic

Structure (SMILES): CCCCNc1nc(N)nc2ccc(Cc3ccc(CN(C)C)cc3)nc12
- Activity [11]: Non-Toxic
- Activity [12]: Toxic
- ECmax [13]: 0.1 µg/mL
- Activity [14]: Non-Toxic
- TGI (CT26 [15]): >96.5%
- Activity (CT26 [16]): Active
- Activity [17]: Toxic
- Activity (CT26 [18]): Active
- Activity (CT26 [19]): Active
- ECmax [20]: 0.1 µg/mL
- ECmax [21]: 0.1 µg/mL
- ECmax [22]: 0.1 µg/mL
- Activity (CT26 [23]): Active
